ChEMBL document CHEMBL5357047, “The development of thymol-isatin hybrids as broad-spectrum antibacterial agents with potent anti-MRSA activity” (RSC Med Chem, 2024)
Converted amounts (≈) assume the structure as drawn. The source made the active and inactive calls. No cut-off for these calls is given here.

Key:
[1] = tested on: Staphylococcus aureus; test: Anti-biofilm activity against Methicillin-resistant Staphylococcus aureus assessed as mean thickness of biofilm at 2XMIC measured after 48 hrs by crystal violet staining based phase contrast microscopy (reference value: 15.03+/-1.63 um); type: functional
[2] = tested on: Staphylococcus aureus; test: Antibacterial activity against clinically isolated Staphylococcus aureus RBRJ010 assessed as inhibition of bacterial growth at 50 uM measured after 48 hrs by agar well diffusion method; type: functional; details: read-out: IZ
[3] = tested on: Pseudomonas aeruginosa; test: Antibacterial activity against Pseudomonas aeruginosa MTCC 424 assessed as inhibition of bacterial growth at 50 uM measured after 48 hrs by agar well diffusion method; type: functional; details: read-out: IZ
[4] = tested on: Staphylococcus aureus; test: Bactericidal activity against Methicillin-resistant Staphylococcus aureus assessed as reduction in colony formation units at 1 to 2XMIC measured after 48 hrs by time-kill assay; type: functional, organism-based
In short: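 Samples taken at 1, 2, 4, 8, 12, 24 and 48 h, diluted in 0.9% saline and plated on Mueller Hinton agar (48 h, 37 °C). CFU counted and log10 CFU mL−1 plotted against time. Triplicate.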

[5] = tested on: Staphylococcus aureus; test: Anti-biofilm activity against Methicillin-resistant Staphylococcus aureus assessed as cell leakage and irregular surface at 1 to 2X MIC measured after 48 hrs by scanning electron microscopy; type: functional, organism-based
[6] = biological target: T1, 4,4'-diapophytoene synthase (Staphylococcus aureus) (UniProt A9JQL9); test: Inhibition of CrtM in Methicillin-resistant Staphylococcus aureus assessed as reduction in staphyloxanthin level at 1/4XMIC measured after 24 hrs by spectroscopic analysis
T1 sequence (whole entry): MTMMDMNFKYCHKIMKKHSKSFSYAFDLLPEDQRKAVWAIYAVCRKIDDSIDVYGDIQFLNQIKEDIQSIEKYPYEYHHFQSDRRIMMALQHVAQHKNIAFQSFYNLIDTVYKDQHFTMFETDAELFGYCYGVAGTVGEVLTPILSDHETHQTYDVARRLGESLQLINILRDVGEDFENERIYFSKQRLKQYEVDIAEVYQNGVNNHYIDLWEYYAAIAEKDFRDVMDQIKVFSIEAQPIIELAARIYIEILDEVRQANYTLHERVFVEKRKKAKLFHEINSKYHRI
In short: (§1)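 Cells pelleted, PBS-washed, extracted overnight in methanol at 37 °C. Supernatant absorbance read at 462 nm (staphyloxanthin), 286 nm (4,4′-diapophytoene), 435 nm (4,4′-diaponeurosporene) or 455 nm (4,4′-diaponeurosporenic acid). % inhibition = (control − treated)/control × 100.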

[7] = tested on: Klebsiella pneumoniae; test: Antibacterial activity against clinically isolated Klebsiella pneumoniae RBRJ024 assessed as inhibition of bacterial growth at 50 uM measured after 48 hrs by agar well diffusion method; type: functional; details: read-out: IZ
[8] = tested on: Staphylococcus epidermidis; test: Antibacterial activity against Staphylococcus epidermidis MTCC 435 assessed as inhibition of bacterial growth at 50 uM measured after 48 hrs by agar well diffusion method; type: functional; details: read-out: IZ
[9] = tested on: Staphylococcus aureus; test: Antibacterial activity against clinically isolated Staphylococcus aureus RBRJ010 assessed as inhibition of bacterial growth measured after 48 hrs by broth microdilution method; type: functional
[10] = tested on: Klebsiella pneumoniae; test: Antibacterial activity against clinically isolated Klebsiella pneumoniae RBRJ019 assessed as inhibition of bacterial growth at 50 uM measured after 48 hrs by agar well diffusion method; type: functional; details: read-out: IZ
[11] = tested on: Staphylococcus aureus; test: Anti-biofilm activity against Methicillin-resistant Staphylococcus aureus assessed as biofilm substrate coverage at 1/2XMIC measured after 48 hrs by crystal violet staining based phase contrast microscopy (reference value: 81.43+/-3.57%); type: functional
[12] = biological target: T1, 4,4'-diapophytoene synthase (Staphylococcus aureus); test: Inhibition of CrtM in Methicillin-resistant Staphylococcus aureus assessed as inhibition of staphyloxanthin production at 1/4 to 1/16XMIC measured after 48 hrs
[13] = biological target: T1, 4,4'-diapophytoene synthase (Staphylococcus aureus); test: Inhibition of CrtM in Methicillin-resistant Staphylococcus aureus assessed as inhibition of staphyloxanthin production by measuring reduction in 4,4'-diapophytoene level at 1/4XMIC measured after 24 hrs by spectroscopic analysis; in short: as §1
[14] = tested on: Enterobacter cloacae; test: Antibacterial activity against clinically isolated Enterobacter cloacae RBRJ017 assessed as inhibition of bacterial growth at 50 uM measured after 48 hrs by agar well diffusion method; type: functional; details: read-out: IZ
[15] = tested on: Enterococcus faecalis; test: Antibacterial activity against Enterococcus faecalis MTCC 439 assessed as inhibition of bacterial growth at 50 uM measured after 48 hrs by agar well diffusion method; type: functional; details: read-out: IZ
[16] = Toxicity against Galleria mellonella assessed as visible injury at 20 mg/kg measured every 12 hrs for 120 hrs; type: organism-based; details: in vivo
In short: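 Uninfected Galleria mellonella larvae (0.2–0.4 g, ten per group) given 20 mg kg−1 compound, alongside untreated, PBS and PBS + 2% DMSO vehicle controls; held at 37 °C and checked every 12 h for 120 h. Larvae that turned black and gave no response to stimulus counted dead; percentage survival recorded.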

[17] = tested on: Staphylococcus aureus; test: Bactericidal activity against clinically isolated Methicillin-resistant Staphylococcus aureus assessed as inhibition of bacterial growth measured after 48 hrs by agar plate method; type: functional
[18] = tested on: Staphylococcus aureus; test: Anti-biofilm activity against Methicillin-resistant Staphylococcus aureus assessed as biofilm volume/area at 2XMIC measured after 48 hrs by crystal violet staining based phase contrast microscopy (reference value: 18.37 +/-1.14 um3/um2); type: functional
[19] = biological target: T1, 4,4'-diapophytoene synthase (Staphylococcus aureus); test: Inhibition of CrtM in Methicillin-resistant Staphylococcus aureus assessed as inhibition of staphyloxanthin production by measuring reduction in 4,4'-diaponeurosporenic acid level at 1/4XMIC measured after 24 hrs by spectroscopic analysis; in short: as §1
[20] = tested on: Staphylococcus aureus; test: Anti-biofilm activity against Methicillin-resistant Staphylococcus aureus assessed as biofilm volume/area at 1/2XMIC measured after 48 hrs by crystal violet staining based phase contrast microscopy (reference value: 18.37 +/-1.14 um3/um2); type: functional
[21] = tested on: Escherichia coli; test: Antibacterial activity against Escherichia coli MTCC 119 assessed as inhibition of bacterial growth at 50 uM measured after 48 hrs by agar well diffusion method; type: functional; details: read-out: IZ
[22] = tested on: Staphylococcus aureus; test: Anti-biofilm activity against Methicillin-resistant Staphylococcus aureus assessed as biofilm volume/area at 1XMIC measured after 48 hrs by crystal violet staining based phase contrast microscopy (reference value: 18.37 +/-1.14 um3/um2); type: functional
[23] = Toxicity against Galleria mellonella assessed as survival rate of larva at 20 mg/kg measured every 12 hrs for 120 hrs; type: organism-based; details: in vivo
In short: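 Uninfected Galleria mellonella larvae (0.2–0.4 g, 10 per group) given 20 mg kg−1. Controls: untreated, PBS, and PBS + 2% DMSO vehicle. Held at 37 °C and monitored every 12 h for 120 h; larvae that were black and unresponsive counted dead. Percentage survival plotted.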

[24] = tested on: Enterococcus faecalis; test: Antibacterial activity against clinically isolated Enterococcus faecalis RBRJ015 assessed as inhibition of bacterial growth at 50 uM measured after 48 hrs by agar well diffusion method; type: functional; details: read-out: IZ
[25] = tested on: Escherichia coli; test: Antibacterial activity against clinically isolated Escherichia coli RBRJ013 assessed as inhibition of bacterial growth at 50 uM measured after 48 hrs by agar well diffusion method; type: functional; details: read-out: IZ
[26] = tested on: Staphylococcus aureus; test: Antibacterial activity against Staphylococcus aureus MTCC 740 assessed as inhibition of bacterial growth measured after 48 hrs by broth microdilution method; type: functional

Q: Which Activity [1] does the source give for `Cc1ccc(C(C)C)c(OCc2cn(CCCN3C(=O)C(=O)c4ccccc43)nn2)c1` here?
A: 0.16 um

Q: What about the zone of inhibition at 50 µM [2] of the same molecule?
A: 27.1 mm

Q: And the zone of inhibition at 50 µM [3]?
A: 22.3 mm

Q: What about the Activity [4] of the same molecule?
A: Active

Q: What about the Activity [5] of the same molecule?
A: Active

Q: And the inhibition [6]?
A: 86%

Q: What about the zone of inhibition at 50 µM [7] of the same molecule?
A: 21.2 mm

Q: And the zone of inhibition at 50 µM [8]?
A: 25.5 mm

Q: What about the MIC [9] of the same molecule?
A: 1.9 µM (≈ 0.795 µg/mL)

Q: What about the zone of inhibition at 50 µM [10] of the same molecule?
A: 20.2 mm

Q: And the Activity [11]?
A: 19.12%

Q: And the inhibition [12]?
A: Dose-Dependent Effect

Q: What about the inhibition [13] of the same molecule?
A: 86%

Q: And the zone of inhibition at 50 µM [14]?
A: 19.2 mm

Q: And the zone of inhibition at 50 µM [15]?
A: 18.5 mm

Q: And the Activity [16]?
A: Non-Toxic

Q: What about the MBC [17] of the same molecule?
A: 3.9 µM (≈ 1.63 µg/mL)

Q: What about the Activity [18] of the same molecule?
A: 0.69 um3/um2

Q: What about the inhibition [19] of the same molecule?
A: 86%

Q: What about the Activity [20] of the same molecule?
A: 3.48 um3/um2

Q: And the zone of inhibition at 50 µM [21]?
A: 22.1 mm

Q: What about the Activity [22] of the same molecule?
A: 1.57 um3/um2

Q: What about the survival at 120 h [23] of the same molecule?
A: 90%

Q: And the zone of inhibition at 50 µM [24]?
A: 20.2 mm

Q: What about the zone of inhibition at 50 µM [25] of the same molecule?
A: 20.3 mm

Q: What about the MIC [26] of the same molecule?
A: 1.9 µM (≈ 0.795 µg/mL)
